Active and inactive are the calls of the source. No cut-off for these calls is given here.
What was measured:
[1] = Antioxidant activity assessed as free radical scavenging activity by lipid peroxidation assay; format: functional
How it was run: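 Lipid peroxidation system initiated with 400 mM FeCl3 and 200 mM L-ascorbic acid (stock levels as printed). Test compound added at several concentrations; control without compound. Incubated 37 °C, 60 min. Stopped with 0.25 N HCl / 1.5% TCA / 0.375% thiobarbituric acid, boiled 15 min, cooled, centrifuged. Absorbance read at 532 nm; percent inhibition versus control used to derive EC50.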

HL-60 [2] = experiment: Induction of apoptosis in human HL60 cells assessed as fragmentation of DNA after 48 hrs by electrophoresis; format: functional, cell-based
How it was run: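 HL60 cells exposed to test compound alongside untreated control. After 48 h, DNA extracted, run on 0.8% agarose gel with ethidium bromide, and fragmentation pattern imaged.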

[3] = Cytotoxicity against human PBMC cells after 5 days by MTT assay; format: cell-based
How it was run: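 Cells seeded at 3 × 10^5 cells/mL in 96-well plates and kept at 37 °C in humidified 5% CO2 with test compound for 5 days. PBMC came from healthy donors. Viability read by MTT; CC50 calculated. Mean ± SD of three independent experiments, Student t-test.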

HL-60 [4] = experiment: Cytotoxicity against human HL60 cells after 5 days by MTT assay; format: functional; conditions: HL-60, 120 h
HL-60 [5] = experiment: Induction of apoptosis in human HL60 cells after 48 hrs using annexin V-propidium iodide staining by FACS analysis; format: functional, cell-based
How it was run: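 HL60 cells incubated with test compound at a concentration set from its CC50. Stained with FITC-Annexin V and analysed by flow cytometry, with treated-cell fluorescence compared against control cells.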

In the case of `O=C1O[C@H]([C@@H](O)CO)C(O)=C1O` [ASCORBIC ACID], the EC50 [1] is reported as 754 µM.
In the case of `CCOc1ccc2c(c1)OC(c1cccc([N+](=O)[O-])c1)C(c1ccccc1)C2=O` (centres undefined), the Activity (HL-60 [2]) is reported as “Active”, the CC50 at 120 h [3] is reported as greater than 2500 µM and the CC50 (HL-60 [4]) is reported as greater than 2500 µM. For the same compound, the EC50 [1] was 193 µM.
With `COc1ccc2c(c1)OC(c1ccc(Cl)cc1)C(c1ccccc1)C2=O` (centres undefined) the Activity (HL-60 [2]) was “Active”, the CC50 at 120 h [3] was greater than 2500 µM and the CC50 (HL-60 [4]) was 2410 µM. It also gave an EC50 [1] of 165 µM.
With `CCOc1ccc2c(c1)OC(c1ccc(Cl)cc1)C(c1ccccc1)C2=O` (centres undefined) the Activity (HL-60 [2]) was “Active”, the CC50 at 120 h [3] was greater than 2500 µM and the CC50 (HL-60 [4]) was 514 µM. It also gave an EC50 [1] of 578 µM.
With `CCOc1ccc2c(c1)OC(c1ccccc1)C(c1ccccc1)C2=O` (centres undefined) the Activity (HL-60 [2]) was “Active”, the CC50 at 120 h [3] was greater than 2500 µM and the CC50 (HL-60 [4]) was greater than 2500 µM. The EC50 [1] was 877 µM.
With `COc1ccc2cc3[n+](cc2c1OC)CCc1cc2c(cc1-3)OCO2` the Activity (HL-60 [5]) was “Active”.
In the case of `COc1ccc2c(c1)OCC(c1ccccc1)C2=O` (centres undefined), the Activity (HL-60 [2]) is reported as “Active”, the CC50 at 120 h [3] is reported as 521 µM and the CC50 (HL-60 [4]) is reported as 82.6 µM. The EC50 [1] was 965 µM.
With `CCOc1ccc2c(c1)OC(c1ccc([N+](=O)[O-])cc1)C(c1ccccc1)C2=O` (centres undefined) the Activity (HL-60 [2]) was “Active”, the CC50 at 120 h [3] was 1360 µM and the CC50 (HL-60 [4]) was 203 µM. For the same compound, the EC50 [1] was greater than 2500 µM.
In the case of `COc1ccc2c(c1)OC(c1cccc([N+](=O)[O-])c1)C(c1ccccc1)C2=O` (centres undefined), the Activity (HL-60 [2]) is reported as “Active”, the CC50 at 120 h [3] is reported as greater than 2500 µM and the CC50 (HL-60 [4]) is reported as greater than 2500 µM. The EC50 [1] was 130 µM.
For `COc1ccc2c(c1)OC(c1ccc([N+](=O)[O-])cc1)C(c1ccccc1)C2=O` (centres undefined), the Activity (HL-60 [2]) was “Active”, the CC50 at 120 h [3] was 595 µM and the CC50 (HL-60 [4]) was 73.2 µM. It also gave an EC50 [1] greater than 2500 µM.
`O=c1[nH]cc(F)c(=O)[nH]1` [FLUOROURACIL] showed a CC50 (HL-60 [4]) of 0.07 µM.
With `COc1ccc2c(c1)OC(c1ccccc1)C(c1ccccc1)C2=O` (centres undefined) the Activity (HL-60 [2]) was “Active”, the CC50 at 120 h [3] was greater than 2500 µM and the CC50 (HL-60 [4]) was 2330 µM. It also gave an EC50 [1] of 500 µM.

Reference: ChEMBL document CHEMBL1165893, “Synthesis, anticancer and antioxidant activities of 7-methoxyisoflavanone and 2,3-diarylchromanones” (Eur J Med Chem, 2010)
